Data published in ChEMBL document CHEMBL2401709 (J Med Chem, 2013).
Activity calls are given as the source filed them. No cut-off for these calls is given here.

Key:
[1] = molecular target: T1, Cyclin-dependent kinase 1 (Homo sapiens, UniProt P06493); assay: Inhibition of CDK1 in human G361 cells sensitized with nocodazole assessed as PP1alpha phosphorylation at Thr320 at 640 nM after 4 hrs by immunoblotting analysis; format: cell-based; details: G-361
Method in brief: (§1)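 G361 cells arrested in mitosis with nocodazole, then dosed with compound. Lysates in Laemmli buffer were immunoblotted on nitrocellulose with antibodies to phospho-PP1α (T320) and phospho-NPM (T199). Peroxidase secondaries with ECL detection.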

G-361 [2] = assay: Induction of apoptosis in human G361 cells assessed as decrease in Mcl-1 at 640 nM up to 2 hrs by immunoblotting analysis; format: functional, cell-based
Method in brief: (§2)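 Treated G361 cells harvested into Laemmli sample buffer. Proteins resolved by SDS-PAGE and blotted to nitrocellulose. Membranes blocked, probed overnight with specific primary antibodies, then peroxidase-conjugated secondaries. ECL detection by CCD camera. Actin served as loading control.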

G-361 [3] = assay: Induction of apoptosis in human G361 cells assessed as dephosphorylation of retinoblastoma protein at Ser780 at 640 nM up to 1 hr by immunoblotting analysis; format: functional, cell-based; method in brief: as §2
G-361 [4] = assay: Induction of apoptosis in human G361 cells assessed as dephosphorylation of retinoblastoma protein at Ser612 at 640 nM up to 1 hr by immunoblotting analysis; format: functional, cell-based; method in brief: as §2
[5] = molecular target: Cyclin-dependent kinase 5/CDK5 activator 1 (Homo sapiens, UniProt Q00535); assay: Inhibition of CDK5/p35 (unknown origin) using histone H1 as substrate; format: protein-complex assay
Method in brief: (§3)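 CDK5/p35, CDK7/cyclin H/MAT1 and CDK9/cyclin T1 in 10 μL reactions with 0.05 μCi [γ-33P]ATP. CDK5 used 1 mg/mL histone H1 with 0.15 μM ATP. CDK7 and CDK9 used (YSPTSPS)2KK with 1.5 μM ATP. Stopped with H3PO4, spotted on P-81, washed. IC50 from dose-response curves.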

G-361 [6] = assay: Induction of apoptosis in human G361 cells assessed as increase of activated caspase 3/7 level using Ac-DEVD-AMC as substrate at 20 to 1280 nM after 24 hrs by fluorimetry assay
G-361 [7] = assay: Induction of apoptosis in human G361 cells assessed as caspase 3/7 activation at 640 nM after 16 hrs by Ac-DEVD-AMC-based fluorimetry assay; format: functional, cell-based
G-361 [8] = assay: Cytotoxicity against human G361 cells assessed as growth inhibition after 72 hrs by calcein AM staining-based fluoroscence assay; format: functional, cell-based; details: G-361, 72 h
G-361 [9] = assay: Induction of apoptosis in human G361 cells assessed as decrease in Mcl-1 after 24 hrs by immunoblotting analysis; format: functional, cell-based; method in brief: as §2
[10] = molecular target: Cyclin-dependent kinase 7 (Homo sapiens) (UniProt P50613); assay: Inhibition of CDK7 in human G361 cells assessed as reduction of phosphorylation of CDK2 at T160 by immunoblotting analysis; format: cell-based; details: G-361; method in brief: as §2
G-361 [11] = assay: Induction of apoptosis in human G361 cells assessed as induction of PARP-1 clevage at 640 nM after 16 hrs by immunoblotting analysis; format: functional, cell-based; method in brief: as §2
G-361 [12] = assay: Induction of apoptosis in human G361 cells assessed as increase of caspase 3/7 activation using Ac-DEVD-AMC as substrate at 20 to 1280 nM after 24 hrs by fluorimetry assay; format: functional, cell-based
CDK7/Cyclin H/MNAT1 = CDK7/Cyclin H/MNAT1 (Homo sapiens, UniProt P50613); assay: Inhibition of CDK7/Cyclin-H/MAT 1 (unknown origin) using (YSPTSPS)2KK peptide as substrate; format: protein-complex assay; method in brief: as §3
[13] = molecular target: T1, Cyclin-dependent kinase 1; assay: Inhibition of CDK1 in human G361 cells sensitized with nocodazole assessed as PP1alpha phosphorylation at Thr320 at 640 nM after 8 hrs by immunoblotting analysis; format: cell-based; details: G-361; method in brief: as §1
HeLa = assay: Cytotoxicity against human HeLa cells assessed as growth inhibition after 72 hrs by calcein AM staining-based fluoroscence assay; format: functional, cell-based
MCF7 = assay: Cytotoxicity against human MCF7 cells assessed as growth inhibition after 72 hrs by calcein AM staining-based fluoroscence assay; format: functional, cell-based; details: MCF7, 72 h
CDK2/CDK4 (Homo sapiens) = CDK2/CDK4 (Homo sapiens) (UniProt P11802+P24941); assay: Inhibition of CDK2/4-mediated retinoblastoma protein phosphorylation at ser780 in human G361 cells at 300 nM after 24 hrs by immunoblotting analysis; format: cell-based; details: G-361; method in brief: as §2
G-361 [14] = assay: Induction of apoptosis in human G361 cells assessed as induction of caspase-3 clevage at 300 nM after 24 hrs by immunoblotting analysis; format: functional, cell-based; method in brief: as §2
CDK9/cyclin T1 = CDK9/cyclin T1 (Homo sapiens, UniProt P50750); assay: Inhibition of CDK9/Cyclin T1 (unknown origin) using (YSPTSPS)2KK peptide as substrate; format: protein-complex assay; method in brief: as §3
G-361 [15] = assay: Induction of apoptosis in human G361 cells assessed as decrease in Mcl-1 at 300 nM after 24 hrs by immunoblotting analysis; format: functional, cell-based; method in brief: as §2
K562 = assay: Cytotoxicity against human K562 cells assessed as growth inhibition after 72 hrs by calcein AM staining-based fluoroscence assay; format: functional, cell-based; details: K562, 72 h
G-361 [16] = assay: Induction of apoptosis in human G361 cells assessed as increase in p53 after 24 hrs by immunoblotting analysis; format: functional, cell-based; method in brief: as §2
G-361 [17] = assay: Induction of apoptosis in human G361 cells assessed as dephosphorylation of RNA polymerase 2 at Ser2 at 640 nM up to 1 hr by immunoblotting analysis; format: functional, cell-based; method in brief: as §2
G-361 [18] = assay: Induction of apoptosis in human G361 cells assessed as caspase 9 activation using Ac-DEHD-AMC as substrate at 300 nM after 24 hrs by fluorimetry assay; format: functional, cell-based; details: in the assay text read “Ac-LEHD-AMC” for “Ac-DEHD-AMC”
Method in brief: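 G361 lysates were made in CHAPS extraction buffer, pH 7.4, clarified at 10000g, and protein-equalized. They were incubated 24 h with 100 μM Ac-LEHD-AMC in 100 mM HEPES pH 7.5, 0.5 mM EDTA, 20% glycerol, 5 mM DTT. AMC fluorescence read at 355/460 nm (ex/em).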

G-361 [19] = assay: Induction of apoptosis in human G361 cells assessed as caspase 3/7 activation using Ac-DEVD-AMC as substrate at 300 nM after 24 hrs by fluorimetry assay; format: functional, cell-based
[20] = molecular target: Cyclin-dependent kinase 7 (Homo sapiens) (UniProt P50613); assay: Inhibition of CDK7 in human G361 cells assessed as reduction of phosphorylation of CDK1 at T161 by immunoblotting analysis; format: cell-based; details: G-361; method in brief: as §2
[21] = molecular target: Cyclin-dependent kinase 9 (Homo sapiens) (UniProt P50750); assay: Inhibition of CDK9-mediated RNA polymerase 2 phosphorylation at ser2 in human G361 cells at 300 nM after 24 hrs by immunoblotting analysis; format: cell-based; details: G-361; method in brief: as §2
G-361 [22] = assay: Induction of apoptosis in human G361 cells assessed as reduction of RNA polymerase 2 level at 640 nM after 16 hrs by immunoblotting analysis; format: functional, cell-based; method in brief: as §2
[23] = molecular target: Cyclin-dependent kinase 2 (Homo sapiens) (UniProt P24941); assay: Inhibition of CDK2 in human G361 cells sensitized with nocodazole assessed as NPM phosphorylation at Thr199 at 640 nM after 4 hrs by immunoblotting analysis; format: cell-based; details: G-361; method in brief: as §1
G-361 [24] = assay: Induction of apoptosis in human G361 cells assessed as dephosphorylation of RNA polymerase 2 at Ser5 at 640 nM up to 1 hr by immunoblotting analysis; format: functional, cell-based; method in brief: as §2
HCT-116 = assay: Cytotoxicity against human HCT116 cells assessed as growth inhibition after 72 hrs by calcein AM staining-based fluoroscence assay; format: functional, cell-based; details: HCT-116, 72 h
G-361 [25] = assay: Induction of apoptosis in human G361 cells assessed as induction of caspase-9 clevage at 300 nM after 24 hrs by immunoblotting analysis; format: functional, cell-based; method in brief: as §2
G-361 [26] = assay: Induction of apoptosis in human G361 cells assessed as reduction of retinoblastoma protein level at 640 nM after 16 hrs by immunoblotting analysis; format: functional, cell-based; method in brief: as §2
G-361 [27] = assay: Induction of apoptosis in human G361 cells assessed as induction of PARP-1 clevage at 80 nM after 24 hrs by immunoblotting analysis; format: functional, cell-based; method in brief: as §2
[28] = molecular target: Cyclin-dependent kinase 2/cyclin E1 (Homo sapiens) (UniProt P24864+P24941); assay: Ratio of roscovitine IC50 to compound IC50 for human recombinant CDK2/Cyclin E; format: protein-complex assay
G-361 [29] = assay: Induction of apoptosis in human G361 cells assessed as induction of caspase-7 clevage at 300 nM after 24 hrs by immunoblotting analysis; format: functional, cell-based; method in brief: as §2
[30] = molecular target: Cyclin-dependent kinase 2/cyclin E1 (Homo sapiens, UniProt P24941); assay: Inhibition of human recombinant CDK2/Cyclin E expressed in baculovirus infected sf9 cells using histone H1 as substrate
G-361 [31] = assay: Induction of apoptosis in human G361 cells assessed as decrease in Mcl-1 protein level at 300 nM after 24 hrs by immunoblotting analysis; format: functional, cell-based; method in brief: as §2
HOS = assay: Cytotoxicity against human HOS cells assessed as growth inhibition after 72 hrs by calcein AM staining-based fluoroscence assay; format: functional, cell-based
G-361 [32] = assay: Induction of apoptosis in human G361 cells assessed as induction of PARP-1 clevage at 300 nM after 24 hrs by immunoblotting analysis; format: functional, cell-based; method in brief: as §2

Cyclin-dependent kinase 7 (Homo sapiens), sequence (P50613 whole entry): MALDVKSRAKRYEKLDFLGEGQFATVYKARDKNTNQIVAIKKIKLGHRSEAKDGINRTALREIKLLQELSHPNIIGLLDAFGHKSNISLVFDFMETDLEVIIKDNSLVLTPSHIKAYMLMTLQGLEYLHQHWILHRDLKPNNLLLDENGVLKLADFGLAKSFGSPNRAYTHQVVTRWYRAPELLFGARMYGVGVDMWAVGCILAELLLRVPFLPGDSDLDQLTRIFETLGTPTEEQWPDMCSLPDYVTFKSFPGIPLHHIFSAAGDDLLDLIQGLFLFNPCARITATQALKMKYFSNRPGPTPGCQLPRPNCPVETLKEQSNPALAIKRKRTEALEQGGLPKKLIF
T1 sequence (P06493 whole entry, looked up): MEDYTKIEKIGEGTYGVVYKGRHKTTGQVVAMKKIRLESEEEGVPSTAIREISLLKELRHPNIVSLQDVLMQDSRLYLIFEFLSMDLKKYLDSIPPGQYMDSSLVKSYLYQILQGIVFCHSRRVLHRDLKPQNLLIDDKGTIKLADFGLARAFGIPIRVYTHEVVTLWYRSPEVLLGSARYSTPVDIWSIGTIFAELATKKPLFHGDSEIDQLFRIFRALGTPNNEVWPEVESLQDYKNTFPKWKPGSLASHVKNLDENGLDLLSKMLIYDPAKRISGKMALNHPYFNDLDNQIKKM
Cyclin-dependent kinase 9 (Homo sapiens), sequence (P50750 whole entry): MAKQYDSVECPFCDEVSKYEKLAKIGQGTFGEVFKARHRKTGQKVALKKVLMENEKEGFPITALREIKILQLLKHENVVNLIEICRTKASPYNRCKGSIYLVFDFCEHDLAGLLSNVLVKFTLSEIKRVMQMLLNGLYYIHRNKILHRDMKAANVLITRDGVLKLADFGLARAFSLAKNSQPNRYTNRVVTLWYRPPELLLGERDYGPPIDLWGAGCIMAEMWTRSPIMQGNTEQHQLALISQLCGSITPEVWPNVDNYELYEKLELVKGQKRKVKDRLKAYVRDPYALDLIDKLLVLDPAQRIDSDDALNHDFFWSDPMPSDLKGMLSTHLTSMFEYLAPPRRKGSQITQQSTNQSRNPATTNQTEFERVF
CDK7/Cyclin H/MNAT1, sequence (P51946 whole entry): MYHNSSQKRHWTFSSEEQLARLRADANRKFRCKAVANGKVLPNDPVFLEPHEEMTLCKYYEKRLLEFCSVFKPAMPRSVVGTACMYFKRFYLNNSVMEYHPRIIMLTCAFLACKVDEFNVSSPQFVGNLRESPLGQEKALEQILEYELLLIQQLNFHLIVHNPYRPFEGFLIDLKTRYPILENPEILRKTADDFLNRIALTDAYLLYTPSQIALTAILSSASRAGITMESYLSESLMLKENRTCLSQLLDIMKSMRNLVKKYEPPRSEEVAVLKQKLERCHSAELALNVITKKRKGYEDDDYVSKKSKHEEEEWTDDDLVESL
CDK7/Cyclin H/MNAT1, sequence (P50613 whole entry): as the sequence (P50613 whole entry) above
CDK7/Cyclin H/MNAT1, sequence (P51948 whole entry, further chain): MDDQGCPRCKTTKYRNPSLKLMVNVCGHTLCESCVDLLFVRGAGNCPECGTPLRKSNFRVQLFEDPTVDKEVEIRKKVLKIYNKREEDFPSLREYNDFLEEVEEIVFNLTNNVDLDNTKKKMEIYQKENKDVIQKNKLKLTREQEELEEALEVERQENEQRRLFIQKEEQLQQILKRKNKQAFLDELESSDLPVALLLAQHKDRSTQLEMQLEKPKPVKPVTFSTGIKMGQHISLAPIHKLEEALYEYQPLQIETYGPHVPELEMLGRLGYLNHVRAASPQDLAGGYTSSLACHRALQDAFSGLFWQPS
CDK9/cyclin T1, sequence (O60563 whole entry): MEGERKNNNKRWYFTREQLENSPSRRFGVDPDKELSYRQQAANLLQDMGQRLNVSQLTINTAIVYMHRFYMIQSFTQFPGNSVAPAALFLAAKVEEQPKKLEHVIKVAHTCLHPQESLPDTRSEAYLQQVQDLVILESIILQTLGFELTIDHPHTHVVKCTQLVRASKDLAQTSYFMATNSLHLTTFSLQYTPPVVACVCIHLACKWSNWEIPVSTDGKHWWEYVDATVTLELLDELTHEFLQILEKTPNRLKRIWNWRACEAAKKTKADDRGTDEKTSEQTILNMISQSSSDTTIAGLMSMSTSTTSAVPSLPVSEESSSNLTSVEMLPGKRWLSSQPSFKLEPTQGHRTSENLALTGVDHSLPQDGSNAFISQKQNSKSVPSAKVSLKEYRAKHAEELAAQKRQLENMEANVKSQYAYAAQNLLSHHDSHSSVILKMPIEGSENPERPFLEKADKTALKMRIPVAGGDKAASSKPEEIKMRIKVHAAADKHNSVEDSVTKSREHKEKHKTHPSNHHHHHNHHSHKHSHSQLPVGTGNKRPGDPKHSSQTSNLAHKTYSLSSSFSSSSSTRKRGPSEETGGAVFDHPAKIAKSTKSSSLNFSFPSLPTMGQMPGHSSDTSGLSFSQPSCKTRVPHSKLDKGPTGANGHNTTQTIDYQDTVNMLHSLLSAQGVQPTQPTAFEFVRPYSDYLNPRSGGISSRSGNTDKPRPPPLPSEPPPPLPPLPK
CDK9/cyclin T1, sequence (P50750 whole entry): as the sequence (P50750 whole entry) above
Cyclin-dependent kinase 5/CDK5 activator 1, sequence (Q00535 whole entry): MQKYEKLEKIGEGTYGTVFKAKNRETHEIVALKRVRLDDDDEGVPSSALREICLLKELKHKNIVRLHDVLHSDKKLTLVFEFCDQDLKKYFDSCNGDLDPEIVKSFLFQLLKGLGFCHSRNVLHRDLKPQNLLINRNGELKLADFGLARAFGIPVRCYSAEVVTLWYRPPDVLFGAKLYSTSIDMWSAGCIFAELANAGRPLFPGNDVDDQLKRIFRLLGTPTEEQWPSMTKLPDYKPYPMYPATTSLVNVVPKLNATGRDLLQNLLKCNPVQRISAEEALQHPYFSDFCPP
Cyclin-dependent kinase 5/CDK5 activator 1, sequence (Q15078 whole entry, further chain): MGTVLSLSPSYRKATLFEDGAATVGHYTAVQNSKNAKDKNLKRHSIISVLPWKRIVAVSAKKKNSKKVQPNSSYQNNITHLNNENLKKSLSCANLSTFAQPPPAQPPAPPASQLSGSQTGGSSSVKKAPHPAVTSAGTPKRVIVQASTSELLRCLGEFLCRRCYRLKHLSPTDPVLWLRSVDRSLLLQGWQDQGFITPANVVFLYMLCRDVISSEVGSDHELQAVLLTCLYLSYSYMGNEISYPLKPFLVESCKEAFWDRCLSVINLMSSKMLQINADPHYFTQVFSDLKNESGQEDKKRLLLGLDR

## NC1CCC(Nc2nc(NCc3ccc(-c4ccccc4O)nc3)c3ncn(C4CCCC4)c3n2)CC1 (stereo not drawn)
[1]
  inhibition: Active
G-361 [2]
  Activity: Active
G-361 [3]
  Activity: Active
G-361 [4]
  Activity: Active
[5]
  IC50: 18.7 nM
G-361 [6]
  Activity: Active
G-361 [7]
  Activity: Active
G-361 [8]
  IC50: 24 nM
G-361 [9]
  Activity: Dose-dependent effect
[10]
  inhibition: Active
G-361 [11]
  Activity: Active
G-361 [12]
  Activity: Active
CDK7/Cyclin H/MNAT1
  IC50: 306 nM
[13]
  inhibition: Active
HeLa
  IC50: 16 nM
MCF7
  IC50: 18 nM
CDK2/CDK4 (Homo sapiens)
  inhibition: Active
G-361 [14]
  Activity: Active
CDK9/cyclin T1
  IC50: 10.9 nM
G-361 [15]
  Activity: Active
K562
  IC50: 16 nM
G-361 [16]
  Activity: Dose-dependent effect
G-361 [17]
  Activity: Active
G-361 [18]
  Activity: Active
G-361 [19]
  Activity: Active
[20]
  inhibition: Active
[21]
  Inhibition of RNA polymerase II Ser2 phosphorylation (qualitative): Active
G-361 [22]
  Activity: Active
[23]
  inhibition: Active
G-361 [24]
  Activity: Active
HCT-116
  IC50: 35 nM
G-361 [25]
  Activity: Active
G-361 [26]
  Activity: Active
G-361 [27]
  Activity: Active
[28]
  Ratio IC50: 20
G-361 [29]
  Activity: Active
[30]
  IC50: 7.1 nM
G-361 [31]
  Activity: Active
HOS
  IC50: 14 nM
G-361 [32]
  Activity: Active

## NC1CCC(Nc2nc(NCc3ccc(-c4ccoc4)nc3)c3ncn(C4CCCC4)c3n2)CC1 (stereo not drawn)
G-361 [8]
  IC50: 97 nM
HeLa
  IC50: 15 nM
MCF7
  IC50: 32 nM
CDK2/CDK4 (Homo sapiens)
  inhibition: Active
G-361 [14]
  Activity: Active
G-361 [15]
  Activity: Active
K562
  IC50: 56 nM
G-361 [18]
  Activity: Active
G-361 [19]
  Activity: Active
[21]
  Inhibition of RNA polymerase II Ser2 phosphorylation (qualitative): Active
HCT-116
  IC50: 46 nM
G-361 [25]
  Activity: Active
[28]
  Ratio IC50: 20
G-361 [29]
  Activity: Active
[30]
  IC50: 8 nM
G-361 [31]
  Activity: Active
HOS
  IC50: 24 nM
G-361 [32]
  Activity: Active
